High-throughput results: PubChem, Johns Hopkins Ion Channel Center
TRPC6 inhibitor: mouse TRPC6 channel inhibition. hit rate 1.1% among 310,000. HEK293-TRPC6, membrane potential dye, ACh-evoked depolarization; hits give low values. Q61143. B-score at 10 µM;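 active = B-score under library mean minus 3 SD, initial fluorescence not abnormally high, positive integrated signal ratio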;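 note: B-score derived from integrated fluorescence ratio over the kinetic read; more negative B-score means stronger inhibition of depolarization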
TRPC4 agonist: activators of mouse TRPC4 channel; HEK293 TRPC4beta/mu-opioid, Fluo4 calcium fluorescence; hits give high values; B-score at 10 µM; hit rate 0.49% among 310,000; AID 2237;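 active = B-score above 5 SD of library B-scores, and initial fluorescence ratio not above library mean plus 5 SD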;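 note: positive B-score marks a calcium rise read as TRPC4 activation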
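System: HEK293 cells stably co-expressing mouse TRPC4beta and mu-opioid receptor; Schedule: Fluo4 dye loading 45 min at room temperature, 110 s recording; Detection: Fluo4 fluorescence, kinetic; Evaluation: B-scored integrated calcium fluorescence ratio; Controls: buffer (low) and maximal DAMGO (high).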
TRPC4 block: inhibitors of mouse TRPC4 channel | Q9QUQ5 | HEK293 TRPC4beta/mu-opioid, DAMGO-evoked Fluo4 calcium flux; hits give low values | B-score at 10 µM | hit rate 0.39% among 300,000;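 active = B-score over 3 SD under the library average, no early fluorescence shift, positive overall ratio signal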
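Test system – stable TRPC4beta/mu-opioid receptor HEK293 cells · Probe or stimulus – DAMGO, a submaximal dose followed by a maximal one · Dosing – one concentration per compound · Signal – Fluo4 calcium fluorescence by kinetic imaging, 5 s 1 Hz baseline · Evaluation – per-well B score of integrated baseline-normalized Fluo4 ratio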
TRPC6 act: activators of mouse TRPC6 channel; Q61143; AID 2550; HEK293-TRPC6 membrane potential dye fluorescence; hits give high values; B-score at 10 µM; hit rate 0.13% among 310,000;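 active = B-score of the integrated fluorescence ratio above library mean plus 3 SD, and starting fluorescence ratio within library mean plus 5 SD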;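 note: higher score means more depolarization so channel activation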
TRPC4 PAM: allosteric potentiators of mouse TRPC4 channel. AID 2227. B-score at 10 µM. Q9QUQ5. hit rate 0.42% among 310,000. HEK293 TRPC4beta/mu-opioid, DAMGO EC20, Fluo-4 Ca2+ flux; hits give high values;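 active = B-score of calcium response area above 5 SD of library B-scores, with initial fluorescence ratio within 5 SD of library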;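 note: B-score of integrated fluorescence ratio over time as area under calcium response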
Numbers without * were called inactive. Most compounds without a hit are left out; they make up all but 2.3% or so of the library.

For Cc1noc(C)c1NC(=O)NC(c1ccccc1)c1ccccc1 the results were TRPC6 inhibitor inactive, TRPC4 agonist inactive, TRPC4 block inactive, TRPC6 act inactive and TRPC4 PAM inactive.
For O=Cc1coc2c(ccc3ccccc32)c1=O the results were TRPC6 inhibitor inactive, TRPC4 agonist inactive, TRPC4 block -5*, TRPC6 act inactive and TRPC4 PAM inactive.
Screening Cc1cc(C)c(C(=O)N2CCC(N3CCC(C(=O)NC(C)C)CC3)CC2)o1 returned TRPC6 inhibitor inactive, TRPC4 agonist inactive, TRPC4 block inactive, TRPC6 act inactive and TRPC4 PAM inactive.
`OCC1(CCc2ccccc2)CCN(Cc2cccn2-c2cccnc2)CC1` gave TRPC6 inhibitor inactive, TRPC4 agonist 57*, TRPC4 block inactive, TRPC6 act inactive and TRPC4 PAM inactive.
COc1ccc(CCNC(=O)c2cc3c(=O)n4cccc(C)c4nc3n(CCCN3CCOCC3)c2=N)cc1 was read as TRPC6 inhibitor inactive, TRPC4 agonist inactive, TRPC4 block inactive, TRPC6 act inactive and TRPC4 PAM inactive.
Screening CCOC(=O)N1CCC(NC(=O)c2cccc3c2C(=O)N(c2ccc(OC)cc2)C3)CC1 returned TRPC6 inhibitor -7.8*, TRPC4 agonist inactive, TRPC4 block inactive, TRPC6 act inactive and TRPC4 PAM inactive.
For CN(C)CCNC(=O)c1sc2cccc(F)c2c1Cl the results were TRPC6 inhibitor inactive, TRPC4 agonist inactive, TRPC4 block inactive, TRPC6 act inactive and TRPC4 PAM 11*.
For NC(=O)c1ccc(N2CCN(c3ncc(C(F)(F)F)cc3Cl)CC2)cc1 the results were TRPC6 inhibitor inactive, TRPC4 agonist inactive, TRPC4 block inactive, TRPC6 act inactive and TRPC4 PAM 17*.
For O=C(COc1ccccc1)NC1CCSC1=O (stereo not drawn) the results were TRPC6 inhibitor inactive, TRPC4 agonist inactive, TRPC4 block inactive, TRPC6 act inactive and TRPC4 PAM inactive.
Screening Cc1cccc(N/N=C(\C(N)=O)C2=NC(C)(C)Cc3ccccc32)c1 returned TRPC6 inhibitor inactive, TRPC4 agonist inactive, TRPC4 block inactive, TRPC6 act inactive and TRPC4 PAM 14*.
Screening O=C(Nc1ccc(N2CCOCC2)cc1N1CCOCC1)c1cccc([N+](=O)[O-])c1 returned TRPC6 inhibitor inactive, TRPC4 agonist inactive, TRPC4 block inactive, TRPC6 act inactive and TRPC4 PAM inactive.
Screening CC1CCN(C(=O)CCNS(=O)(=O)c2ccc3c(c2)oc(=O)n3C)CC1 returned TRPC6 inhibitor inactive, TRPC4 agonist inactive, TRPC4 block inactive, TRPC6 act inactive and TRPC4 PAM inactive.
Screening CC(=O)c1ccc(NC2=C(N3CCOCC3)C(=O)c3ccccc3C2=O)cc1 returned TRPC6 inhibitor inactive, TRPC4 agonist inactive, TRPC4 block inactive, TRPC6 act inactive and TRPC4 PAM inactive.
Screening Cc1cc(C)c(S(=O)(=O)c2ccccc2C)c(OCC(C)(C)C)n1 returned TRPC6 inhibitor inactive, TRPC4 agonist inactive, TRPC4 block -6*, TRPC6 act inactive and TRPC4 PAM inactive.
CCN(CC)CCN(C(=O)c1ccc2c(c1)CCCC2)c1nc2ccc(F)cc2s1 was read as TRPC6 inhibitor inactive, TRPC4 agonist inactive, TRPC4 block inactive, TRPC6 act inactive and TRPC4 PAM inactive.
For C=CCn1c(SCC(=O)OC)nc2sc3c(c2c1=O)CCN(C)C3 the results were TRPC6 inhibitor -5.7*, TRPC4 agonist inactive, TRPC4 block inactive, TRPC6 act inactive and TRPC4 PAM inactive.
`Cc1cccc(C)c1NC(=O)CNC(=O)c1cccnc1` gave TRPC6 inhibitor inactive, TRPC4 agonist inactive, TRPC4 block inactive, TRPC6 act inactive and TRPC4 PAM inactive.
For COc1ccccc1CNCC(O)Cn1c2ccccc2c2ccccc21 (stereo not drawn) the results were TRPC6 inhibitor inactive, TRPC4 agonist 80*, TRPC4 block inactive, TRPC6 act inactive and TRPC4 PAM inactive.
Screening CC(C)(C)Cc1nc2ccccc2n1CCc1ccccc1 returned TRPC6 inhibitor inactive, TRPC4 agonist inactive, TRPC4 block -7*, TRPC6 act inactive and TRPC4 PAM inactive.
`CC(C)Cc1ccc(C(C)C(N)=NCCc2ccccc2)cc1` (stereo not drawn) gave TRPC6 inhibitor inactive, TRPC4 agonist inactive, TRPC4 block inactive, TRPC6 act inactive and TRPC4 PAM 10*.
`CN(c1cccc(NC(=O)c2ccc(N(C)S(=O)(=O)c3ccccc3)cc2)c1)S(C)(=O)=O` gave TRPC6 inhibitor inactive, TRPC4 agonist inactive, TRPC4 block inactive, TRPC6 act inactive and TRPC4 PAM 11*.
Screening S=C(Nc1ccc(CN2CCCCC2)cc1)Nc1cccc(Cl)c1Cl returned TRPC6 inhibitor inactive, TRPC4 agonist inactive, TRPC4 block inactive, TRPC6 act inactive and TRPC4 PAM inactive.
Screening COCCCn1c(N)c(-c2nc3ccccc3n2C)c2nc3ccccc3nc21 returned TRPC6 inhibitor inactive, TRPC4 agonist 74*, TRPC4 block inactive, TRPC6 act inactive and TRPC4 PAM inactive.
CC(=O)Nc1ccc(/C=N/Nc2nc3ccccc3[nH]2)cc1 was read as TRPC6 inhibitor inactive, TRPC4 agonist inactive, TRPC4 block inactive, TRPC6 act inactive and TRPC4 PAM inactive.
Screening COc1ccc(S(=O)(=O)N(C)C)cc1NCC(=O)Nc1cccc(C#N)c1 returned TRPC6 inhibitor inactive, TRPC4 agonist inactive, TRPC4 block inactive, TRPC6 act inactive and TRPC4 PAM inactive.
`CCC(C(=O)O)N1C(=O)c2ccccc2C1=O` (stereo not drawn) gave TRPC6 inhibitor inactive, TRPC4 agonist inactive, TRPC4 block inactive, TRPC6 act inactive and TRPC4 PAM inactive.
CC(=O)N1CCc2cc(Br)cc(S(=O)(=O)NCCCN(C)Cc3ccccc3)c21 was read as TRPC6 inhibitor inactive, TRPC4 agonist 119*, TRPC4 block inactive, TRPC6 act inactive and TRPC4 PAM inactive.
For CCOC(=O)c1c(S(=O)(=O)NCC(=O)N2CCN(c3cccc(OC)c3)CC2)c(C)n(C)c1C the results were TRPC6 inhibitor inactive, TRPC4 agonist inactive, TRPC4 block inactive, TRPC6 act inactive and TRPC4 PAM inactive.
Screening COc1ccc(/C=C/CN2CCCC(C(=O)c3ccc(OC)c(F)c3)C2)cc1 (stereo not drawn) returned TRPC6 inhibitor inactive, TRPC4 agonist 131*, TRPC4 block inactive, TRPC6 act inactive and TRPC4 PAM inactive.
